Experimental data from ChEMBL document CHEMBL1944596, “7,8-dichloro-1-oxo-β-carbolines as a versatile scaffold for the development of potent and selective kinase inhibitors with unusual binding modes” (J Med Chem, 2012).

How the values were obtained:
[1] = target: T1, Myosin light chain kinase family member 4 (Homo sapiens) (UniProt Q86YV6); test: Binding affinity to SGK085 assessed as change in thermal denaturation at 10 uM by thermal stability shift assay
T1 sequence (whole entry): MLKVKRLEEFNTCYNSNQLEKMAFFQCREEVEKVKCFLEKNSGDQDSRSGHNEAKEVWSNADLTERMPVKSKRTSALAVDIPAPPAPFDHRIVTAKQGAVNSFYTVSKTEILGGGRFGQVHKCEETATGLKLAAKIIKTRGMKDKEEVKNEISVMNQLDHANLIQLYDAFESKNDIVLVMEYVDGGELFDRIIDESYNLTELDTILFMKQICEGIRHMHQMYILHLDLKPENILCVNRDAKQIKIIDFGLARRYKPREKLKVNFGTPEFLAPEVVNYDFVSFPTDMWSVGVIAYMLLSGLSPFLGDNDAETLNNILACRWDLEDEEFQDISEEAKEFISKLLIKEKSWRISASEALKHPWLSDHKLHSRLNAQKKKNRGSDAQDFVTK
Procedure, shortened: (§1)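 Each compound was screened across a kinase panel by thermal stability shift assay. The read-out was the shift in protein melting temperature (ΔTm, in °C) relative to the unliganded kinase. A ΔTm of 4.0 °C served as the hit cutoff.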

[2] = target: Casein kinase II subunit alpha' (Homo sapiens) (UniProt P19784); test: Binding affinity to CK2alpha2 assessed as change in thermal denaturation at 10 uM by thermal stability shift assay; procedure, shortened: as §1
Chain of Casein kinase II subunit alpha' (Homo sapiens) (P19784 whole entry, looked up): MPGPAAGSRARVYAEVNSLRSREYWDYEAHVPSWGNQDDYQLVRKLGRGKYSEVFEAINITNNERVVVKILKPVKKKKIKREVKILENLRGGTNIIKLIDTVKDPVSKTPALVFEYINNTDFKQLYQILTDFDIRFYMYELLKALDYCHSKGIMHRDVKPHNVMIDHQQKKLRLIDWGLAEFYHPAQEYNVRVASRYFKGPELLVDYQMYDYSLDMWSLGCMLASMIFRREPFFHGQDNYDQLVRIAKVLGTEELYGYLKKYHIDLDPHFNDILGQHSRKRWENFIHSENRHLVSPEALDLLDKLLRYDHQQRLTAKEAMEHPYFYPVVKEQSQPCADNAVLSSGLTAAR

[3] = target: Serine/threonine-protein kinase 33 (Homo sapiens) (UniProt Q9BYT3); test: Binding affinity to STK33 assessed as change in thermal denaturation at 10 uM by thermal stability shift assay; procedure, shortened: as §1
Chain of Serine/threonine-protein kinase 33 (Homo sapiens) (Q9BYT3 whole entry, looked up): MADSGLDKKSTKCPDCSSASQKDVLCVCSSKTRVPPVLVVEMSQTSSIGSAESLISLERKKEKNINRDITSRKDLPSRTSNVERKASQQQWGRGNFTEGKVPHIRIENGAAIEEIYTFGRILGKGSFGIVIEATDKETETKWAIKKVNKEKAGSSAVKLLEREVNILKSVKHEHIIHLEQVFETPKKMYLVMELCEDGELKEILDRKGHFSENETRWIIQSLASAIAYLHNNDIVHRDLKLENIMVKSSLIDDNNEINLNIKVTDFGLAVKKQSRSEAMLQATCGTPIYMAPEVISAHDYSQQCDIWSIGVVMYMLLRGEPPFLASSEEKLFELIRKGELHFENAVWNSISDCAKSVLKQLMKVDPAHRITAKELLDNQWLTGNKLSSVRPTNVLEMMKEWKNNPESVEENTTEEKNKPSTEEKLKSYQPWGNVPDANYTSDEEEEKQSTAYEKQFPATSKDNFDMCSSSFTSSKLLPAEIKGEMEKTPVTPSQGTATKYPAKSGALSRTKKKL

[4] = target: Dual specificity protein kinase CLK4 (Homo sapiens) (UniProt Q9HAZ1); test: Binding affinity to CLK4 assessed as change in thermal denaturation at 10 uM by thermal stability shift assay; procedure, shortened: as §1
Chain of Dual specificity protein kinase CLK4 (Homo sapiens) (Q9HAZ1 whole entry, looked up): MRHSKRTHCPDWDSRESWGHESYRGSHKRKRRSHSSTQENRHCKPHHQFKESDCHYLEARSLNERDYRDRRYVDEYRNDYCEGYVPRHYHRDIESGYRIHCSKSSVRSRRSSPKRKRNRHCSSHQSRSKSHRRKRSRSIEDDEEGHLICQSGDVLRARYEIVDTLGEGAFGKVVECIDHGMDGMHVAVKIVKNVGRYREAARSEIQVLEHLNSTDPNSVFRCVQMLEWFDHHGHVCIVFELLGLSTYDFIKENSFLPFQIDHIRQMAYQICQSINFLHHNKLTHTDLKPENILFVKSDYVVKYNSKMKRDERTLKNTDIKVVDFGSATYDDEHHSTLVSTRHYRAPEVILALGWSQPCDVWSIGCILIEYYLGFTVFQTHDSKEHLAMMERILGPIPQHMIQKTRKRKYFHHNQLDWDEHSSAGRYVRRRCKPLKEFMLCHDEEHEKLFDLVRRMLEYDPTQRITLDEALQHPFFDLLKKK

[5] = target: Serine/threonine-protein kinase pim-3 (Homo sapiens, UniProt Q86V86); test: Binding affinity to PIM3 assessed as change in thermal denaturation at 10 uM by thermal stability shift assay; procedure, shortened: as §1
[6] = target: Serine/threonine-protein kinase PLK1 (Homo sapiens) (UniProt P53350); test: Binding affinity to PLK1 assessed as change in thermal denaturation at 10 uM by thermal stability shift assay; procedure, shortened: as §1
Chain of Serine/threonine-protein kinase PLK1 (Homo sapiens) (P53350 whole entry): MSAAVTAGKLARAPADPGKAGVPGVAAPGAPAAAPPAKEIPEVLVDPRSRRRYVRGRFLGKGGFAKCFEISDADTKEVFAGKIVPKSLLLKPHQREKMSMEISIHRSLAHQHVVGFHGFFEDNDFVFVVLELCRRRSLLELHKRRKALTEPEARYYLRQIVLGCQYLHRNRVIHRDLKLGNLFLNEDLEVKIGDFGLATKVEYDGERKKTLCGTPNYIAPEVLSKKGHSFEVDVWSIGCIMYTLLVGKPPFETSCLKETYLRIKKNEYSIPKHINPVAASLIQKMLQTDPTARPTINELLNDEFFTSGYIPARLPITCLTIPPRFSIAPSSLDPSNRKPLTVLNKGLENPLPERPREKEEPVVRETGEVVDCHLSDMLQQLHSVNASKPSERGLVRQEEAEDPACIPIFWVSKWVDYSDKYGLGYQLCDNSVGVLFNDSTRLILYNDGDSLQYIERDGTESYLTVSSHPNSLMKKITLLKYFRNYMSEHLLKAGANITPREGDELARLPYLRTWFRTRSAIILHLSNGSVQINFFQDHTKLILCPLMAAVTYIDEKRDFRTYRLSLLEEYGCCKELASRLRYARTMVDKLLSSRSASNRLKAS

[7] = target: T2, Cyclin-G-associated kinase (Homo sapiens) (UniProt O14976); test: Binding affinity to GAK assessed as change in thermal denaturation at 10 uM by thermal stability shift assay; procedure, shortened: as §1
T2 sequence (whole entry): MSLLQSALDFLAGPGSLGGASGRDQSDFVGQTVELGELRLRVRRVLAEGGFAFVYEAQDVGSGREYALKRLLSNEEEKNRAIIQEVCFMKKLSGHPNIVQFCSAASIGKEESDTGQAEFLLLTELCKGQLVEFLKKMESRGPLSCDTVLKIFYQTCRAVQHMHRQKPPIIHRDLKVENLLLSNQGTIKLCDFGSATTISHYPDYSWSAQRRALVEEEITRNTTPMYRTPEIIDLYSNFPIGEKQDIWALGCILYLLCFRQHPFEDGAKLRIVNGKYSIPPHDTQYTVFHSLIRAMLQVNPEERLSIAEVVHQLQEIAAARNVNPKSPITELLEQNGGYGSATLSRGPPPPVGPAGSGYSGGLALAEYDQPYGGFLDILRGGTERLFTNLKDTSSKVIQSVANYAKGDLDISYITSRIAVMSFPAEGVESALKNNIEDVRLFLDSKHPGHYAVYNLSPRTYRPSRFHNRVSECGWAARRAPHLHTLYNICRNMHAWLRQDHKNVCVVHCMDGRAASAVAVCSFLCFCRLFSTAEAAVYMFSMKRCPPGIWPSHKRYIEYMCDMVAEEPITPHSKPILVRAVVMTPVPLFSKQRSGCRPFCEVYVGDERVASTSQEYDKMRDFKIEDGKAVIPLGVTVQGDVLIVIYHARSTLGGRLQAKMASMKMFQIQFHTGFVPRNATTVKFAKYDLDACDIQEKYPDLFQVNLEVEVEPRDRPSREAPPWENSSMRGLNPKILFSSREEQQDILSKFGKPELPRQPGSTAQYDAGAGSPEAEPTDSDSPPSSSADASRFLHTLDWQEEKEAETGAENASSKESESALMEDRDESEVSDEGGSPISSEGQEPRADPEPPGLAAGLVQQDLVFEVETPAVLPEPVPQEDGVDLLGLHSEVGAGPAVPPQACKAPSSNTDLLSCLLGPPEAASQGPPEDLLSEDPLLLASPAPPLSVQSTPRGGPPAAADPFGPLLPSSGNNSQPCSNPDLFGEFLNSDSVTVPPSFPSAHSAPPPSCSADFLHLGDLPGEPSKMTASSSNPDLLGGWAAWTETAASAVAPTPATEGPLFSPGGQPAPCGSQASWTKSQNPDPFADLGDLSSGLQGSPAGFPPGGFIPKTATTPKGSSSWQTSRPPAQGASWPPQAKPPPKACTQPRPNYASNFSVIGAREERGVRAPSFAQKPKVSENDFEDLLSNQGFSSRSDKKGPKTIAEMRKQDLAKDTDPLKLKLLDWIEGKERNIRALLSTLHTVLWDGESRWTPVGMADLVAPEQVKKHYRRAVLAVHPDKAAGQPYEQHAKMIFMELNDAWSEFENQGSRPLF

[8] = target: T3, cAMP-dependent protein kinase catalytic subunit PRKX (Homo sapiens) (UniProt P51817); test: Binding affinity to PRKX assessed as change in thermal denaturation at 10 uM by thermal stability shift assay; procedure, shortened: as §1
T3 sequence (whole entry): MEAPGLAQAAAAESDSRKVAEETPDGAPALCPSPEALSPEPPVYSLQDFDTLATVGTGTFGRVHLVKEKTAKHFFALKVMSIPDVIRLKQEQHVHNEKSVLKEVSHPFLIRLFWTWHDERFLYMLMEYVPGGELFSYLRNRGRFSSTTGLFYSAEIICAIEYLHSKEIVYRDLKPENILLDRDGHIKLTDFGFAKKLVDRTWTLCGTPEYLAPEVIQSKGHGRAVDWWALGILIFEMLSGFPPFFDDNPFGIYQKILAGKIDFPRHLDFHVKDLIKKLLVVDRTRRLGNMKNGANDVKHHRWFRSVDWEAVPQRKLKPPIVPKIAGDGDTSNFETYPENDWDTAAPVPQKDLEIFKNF

[9] = target: Tyrosine-protein kinase Fes/Fps (Homo sapiens) (UniProt P07332); test: Binding affinity to FES assessed as change in thermal denaturation at 10 uM by thermal stability shift assay; procedure, shortened: as §1
Chain of Tyrosine-protein kinase Fes/Fps (Homo sapiens) (P07332 whole entry): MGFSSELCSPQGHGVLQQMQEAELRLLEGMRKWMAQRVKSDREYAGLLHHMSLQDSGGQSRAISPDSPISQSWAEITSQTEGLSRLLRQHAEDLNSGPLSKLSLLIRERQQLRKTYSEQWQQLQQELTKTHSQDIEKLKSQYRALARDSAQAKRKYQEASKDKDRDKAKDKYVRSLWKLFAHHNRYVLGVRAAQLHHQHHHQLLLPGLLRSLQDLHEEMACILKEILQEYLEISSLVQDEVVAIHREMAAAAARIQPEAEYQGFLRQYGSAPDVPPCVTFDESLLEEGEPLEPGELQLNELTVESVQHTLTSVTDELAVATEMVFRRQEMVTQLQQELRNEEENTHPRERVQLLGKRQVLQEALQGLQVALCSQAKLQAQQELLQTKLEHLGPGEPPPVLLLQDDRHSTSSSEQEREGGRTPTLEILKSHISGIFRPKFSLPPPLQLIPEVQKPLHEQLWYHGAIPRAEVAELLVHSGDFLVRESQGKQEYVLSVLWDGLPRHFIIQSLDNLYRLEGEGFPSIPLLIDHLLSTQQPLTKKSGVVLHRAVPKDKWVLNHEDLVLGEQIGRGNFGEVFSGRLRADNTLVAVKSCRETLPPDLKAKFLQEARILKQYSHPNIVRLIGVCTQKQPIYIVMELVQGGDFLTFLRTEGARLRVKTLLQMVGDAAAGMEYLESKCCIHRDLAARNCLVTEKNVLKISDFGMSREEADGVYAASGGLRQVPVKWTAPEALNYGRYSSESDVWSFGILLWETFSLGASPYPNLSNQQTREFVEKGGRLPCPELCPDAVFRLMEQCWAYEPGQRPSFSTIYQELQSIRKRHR

[10] = target: Serine/threonine-protein kinase pim-1 (Homo sapiens, UniProt P11309); test: Binding affinity to PIM1 assessed as change in thermal denaturation at 10 uM by thermal stability shift assay; procedure, shortened: as §1
Chain of Serine/threonine-protein kinase pim-1 (P11309 whole entry, looked up): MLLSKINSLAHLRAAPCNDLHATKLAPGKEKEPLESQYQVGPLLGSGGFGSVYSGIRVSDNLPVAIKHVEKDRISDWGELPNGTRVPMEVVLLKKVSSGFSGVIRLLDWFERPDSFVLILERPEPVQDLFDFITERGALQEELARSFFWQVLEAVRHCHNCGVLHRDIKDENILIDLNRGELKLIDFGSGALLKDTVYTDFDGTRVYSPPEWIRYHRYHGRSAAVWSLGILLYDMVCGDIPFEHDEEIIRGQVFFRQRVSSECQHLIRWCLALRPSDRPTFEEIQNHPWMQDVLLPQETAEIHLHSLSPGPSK

[11] = target: Serine/threonine-protein kinase pim-2 (Homo sapiens, UniProt Q9P1W9); test: Binding affinity to PIM2 assessed as change in thermal denaturation at 10 uM by thermal stability shift assay; procedure, shortened: as §1
Chain of Serine/threonine-protein kinase pim-2 (Q9P1W9 whole entry, looked up): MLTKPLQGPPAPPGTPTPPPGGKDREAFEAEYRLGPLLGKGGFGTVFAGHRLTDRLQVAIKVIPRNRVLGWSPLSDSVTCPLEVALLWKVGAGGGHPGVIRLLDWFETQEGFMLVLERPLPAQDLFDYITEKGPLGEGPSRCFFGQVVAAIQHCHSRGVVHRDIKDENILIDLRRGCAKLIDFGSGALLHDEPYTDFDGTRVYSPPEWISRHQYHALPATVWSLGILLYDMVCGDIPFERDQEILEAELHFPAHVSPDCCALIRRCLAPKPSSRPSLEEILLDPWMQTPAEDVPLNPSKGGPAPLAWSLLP

[12] = target: AP2-associated protein kinase 1 (Homo sapiens) (UniProt Q2M2I8); test: Binding affinity to AAK1 assessed as change in thermal denaturation at 10 uM by thermal stability shift assay; procedure, shortened: as §1
Chain of AP2-associated protein kinase 1 (Homo sapiens) (Q2M2I8 whole entry, looked up): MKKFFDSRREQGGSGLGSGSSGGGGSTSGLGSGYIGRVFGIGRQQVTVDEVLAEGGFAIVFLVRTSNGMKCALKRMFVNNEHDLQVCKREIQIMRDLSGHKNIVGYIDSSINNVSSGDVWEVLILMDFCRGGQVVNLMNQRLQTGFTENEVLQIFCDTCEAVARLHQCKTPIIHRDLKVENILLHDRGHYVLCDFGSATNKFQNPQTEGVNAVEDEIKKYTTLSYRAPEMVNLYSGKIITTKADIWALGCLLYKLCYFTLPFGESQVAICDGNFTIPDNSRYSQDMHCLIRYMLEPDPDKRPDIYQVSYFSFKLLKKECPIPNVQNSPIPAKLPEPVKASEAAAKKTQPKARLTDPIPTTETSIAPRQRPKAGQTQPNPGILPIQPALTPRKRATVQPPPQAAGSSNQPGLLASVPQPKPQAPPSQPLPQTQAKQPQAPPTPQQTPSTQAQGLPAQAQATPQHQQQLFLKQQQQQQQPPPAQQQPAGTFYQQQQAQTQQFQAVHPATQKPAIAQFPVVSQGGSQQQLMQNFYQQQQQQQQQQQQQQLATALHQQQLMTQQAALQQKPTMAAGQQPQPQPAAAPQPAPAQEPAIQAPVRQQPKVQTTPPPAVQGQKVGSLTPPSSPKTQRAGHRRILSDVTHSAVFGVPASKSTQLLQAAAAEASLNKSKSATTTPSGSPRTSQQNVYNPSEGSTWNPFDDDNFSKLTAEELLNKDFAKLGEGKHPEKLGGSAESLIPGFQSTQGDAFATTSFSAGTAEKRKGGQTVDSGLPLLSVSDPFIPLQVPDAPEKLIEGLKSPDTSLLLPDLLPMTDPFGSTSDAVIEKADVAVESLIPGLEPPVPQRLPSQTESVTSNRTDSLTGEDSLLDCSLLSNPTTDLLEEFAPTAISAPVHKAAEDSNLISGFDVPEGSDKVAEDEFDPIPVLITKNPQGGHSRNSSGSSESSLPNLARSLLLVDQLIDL

| ΔTm [1] [°C] | ΔTm [2] [°C] | ΔTm [3] [°C] | ΔTm [4] [°C] | ΔTm [5] [°C] | ΔTm [6] [°C] | ΔTm [7] [°C] | ΔTm [8] [°C] | ΔTm [9] [°C] | ΔTm [10] [°C] | ΔTm [11] [°C] | ΔTm [12] [°C] | SMILES |
| --- | --- | --- | --- | --- | --- | --- | --- | --- | --- | --- | --- | --- |
| 0.1 | 1 | 0.2 | 3.3 | 3.8 | 1.3 | 1.2 | 0.7 | 0 | 3.8 | 1.6 | 1.5 | Cn1c2c(c3ccc(Cl)c(Cl)c31)C(C#N)C1(CCCC1)NC2=O (stereo not given) |
| 0.6 | 1 | 0.3 | 1.4 | 0.7 | 0.7 | 0.5 | 0.7 | 0.4 | 1.1 | 0.7 | 0.2 | CC(=O)NCC1c2c(n(C)c3c(Cl)c(Cl)ccc23)C(=O)NC1(C)C (racemic) |
| 2 | 2.1 | 2.2 | 4.3 | 6.2 | 4.9 | 2.8 | 2.8 | -0.3 | 5.7 | 3.6 | 2.2 | Cn1c2c(c3ccc(Cl)c(Cl)c31)C(C#N)C(C)(C)NC2=O (stereo not given) |
| 0.2 | 0.5 | 0.9 | 2.8 | 3.7 | -0.6 | 0.7 | 3.3 | 0.3 | 3.6 | 3.2 | 0.8 | Cn1c2c(c3ccc(Cl)c(Cl)c31)C(CN)C(C)(C)NC2=O (racemic) |
| 2.9 | 3 | 0.4 | 2.1 | 3.6 | 1.4 | 4.3 | 0.8 | 0.4 | 4 | 3 | 2 | Cn1c2c(Cl)c(Cl)ccc2c2cc(N)[nH]c(=O)c21 |
| 6.4 | 2 | 2.3 | 3.2 | 3.6 | 1.6 | 3.3 | 0.3 | 0.1 | 4 | 2.9 | 4.6 | Cn1c2c(Cl)c(Cl)ccc2c2cc[nH]c(=O)c21 |
| 0.4 | 1 | 0.6 | 2.8 | 3.4 | 0.9 | 1.2 | 0.8 | 0 | 3.3 | 2 | 1.7 | CCC1(CC)NC(=O)c2c(c3ccc(Cl)c(Cl)c3n2C)C1C#N (stereo not given) |
| 5.5 | 2.1 | 1.2 | 0.9 | 2.3 | 3.1 | 1.6 | 0.3 | 0.2 | 1.6 | 1.6 | 3.9 | Cn1c2c(Cl)c(Cl)ccc2c2cn[nH]c(=O)c21 |

The remaining lines, values behind:

| SMILES | ΔTm [1] [°C] | ΔTm [2] [°C] | ΔTm [3] [°C] | ΔTm [4] [°C] | ΔTm [5] [°C] | ΔTm [6] [°C] | ΔTm [7] [°C] | ΔTm [8] [°C] | ΔTm [9] [°C] | ΔTm [10] [°C] | ΔTm [11] [°C] | ΔTm [12] [°C] |
| --- | --- | --- | --- | --- | --- | --- | --- | --- | --- | --- | --- | --- |
| Cn1c2c(c3ccc(Cl)c(Cl)c31)C(C#N)C1(CCNCC1)NC2=O (racemic) | 3.5 | 4.2 | 5.9 | 4.6 | 9.6 | 1.4 | 1.4 | 5.8 | 4 | 10.7 | 6.5 | 1.5 |
| CCN1CCC2(CC1)NC(=O)c1c(c3ccc(Cl)c(Cl)c3n1C)C2C#N (racemic) | 0 | 1.8 | 2.1 | 1.8 | 7.1 | 0.4 | 0.9 | 3.1 | 0.7 | 7.4 | 3.9 | 0.2 |
| Cn1c2c(c3ccccc31)C(C#N)C(C)(C)NC2=O (stereo not given) | 1.7 | 0.7 | 1 | 1.4 | 1.3 | 3.2 | 0 | 0.5 | 0 | 0.9 | -0.2 | 0.6 |
| N#CC1c2c([nH]c3c(Cl)c(Cl)ccc23)C(=O)NC12CCCCC2 (racemic) | 1.2 | 1.2 | 0.5 | 5.7 | 4.9 | 0.3 | 2.8 | 1 | -0.4 | 4.9 | 1.4 | 2.4 |
| Cn1c2c(c3ccc(Cl)c(Cl)c31)C(C#N)C1(CCN(C(=O)OC(C)(C)C)CC1)NC2=O (racemic) | 0 | 0.3 | 0.3 | 0 | 0.6 | 0.5 | -0.2 | 0.3 | 0.4 | 0.8 | -0.2 | 0.3 |
| CC1(C)NC(=O)c2[nH]c3c(Cl)c(Cl)ccc3c2C1C#N (stereo not given) | 3.1 | 1.9 | 1.1 | 4.9 | 4 | 4 | 2.5 | 1.2 | -0.2 | 3.5 | 2.3 | 1.1 |
| CN1CCC2(CC1)NC(=O)c1c(c3ccc(Cl)c(Cl)c3n1C)C2C#N (racemic) | 1.5 | 2.7 | 2.2 | 2.1 | 7.2 | 0.6 | 0.8 | 3.3 | 0.5 | 7.7 | 5.2 | 0.9 |
